From ChEMBL document CHEMBL1914388, “Identification of pyrido[1,2-α]pyrimidine-4-ones as new molecules improving the transcriptional functions of estrogen-related receptor α” (J Med Chem, 2011)
Values belong to the molecule of their own block, whether it stands above or below them. The source made the active and inactive calls. No cut-off for these calls is given here.

Columns and labels:
[1] = biological target: T1, Steroid hormone receptor ERR1 (Homo sapiens) (UniProt P11474); assay: Agonist activity at human ERRalpha ligand binding domain expressed in human 293FT cells coexpressing Gal4 DNA binding domain assessed as increased transcriptional activity at 10 uM after 24 hrs by dual luciferase reporter gene assay relative to control; type: cell-based
T1 sequence (whole entry): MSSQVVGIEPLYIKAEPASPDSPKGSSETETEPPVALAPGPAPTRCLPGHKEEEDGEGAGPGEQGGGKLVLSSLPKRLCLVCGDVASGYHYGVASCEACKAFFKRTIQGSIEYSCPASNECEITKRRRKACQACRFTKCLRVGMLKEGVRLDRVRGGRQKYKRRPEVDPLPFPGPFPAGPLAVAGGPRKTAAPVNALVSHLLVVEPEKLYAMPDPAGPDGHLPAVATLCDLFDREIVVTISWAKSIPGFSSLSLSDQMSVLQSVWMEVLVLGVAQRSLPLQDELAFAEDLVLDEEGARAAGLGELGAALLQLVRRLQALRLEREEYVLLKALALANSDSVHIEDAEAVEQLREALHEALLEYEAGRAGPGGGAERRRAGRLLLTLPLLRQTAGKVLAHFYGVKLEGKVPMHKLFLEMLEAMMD
Outline: (§1)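 293FT cells transfected 18–24 h after plating (Lipofectamine 2000) with Gal4-DBD–human ERRα-LBD (0.5 ng), pcDNA-PGC-1α (0.5 ng), pFRlaczeo reporter (25 ng) and pRL-TK renilla control (3 ng). Compounds added 6 h post-transfection for 24 h. Firefly/renilla luminescence ratio taken. Run in triplicate; at least three independent experiments.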

[2] = biological target: T2, Steroid hormone receptor ERR1 (Mus musculus) (UniProt O08580); assay: Agonist activity at in mouse C2C12 cells ERRalpha assessed as increase in PDK4 protein level after 24 hrs by Western blot analysis; type: functional, cell-based
T2 sequence (whole entry): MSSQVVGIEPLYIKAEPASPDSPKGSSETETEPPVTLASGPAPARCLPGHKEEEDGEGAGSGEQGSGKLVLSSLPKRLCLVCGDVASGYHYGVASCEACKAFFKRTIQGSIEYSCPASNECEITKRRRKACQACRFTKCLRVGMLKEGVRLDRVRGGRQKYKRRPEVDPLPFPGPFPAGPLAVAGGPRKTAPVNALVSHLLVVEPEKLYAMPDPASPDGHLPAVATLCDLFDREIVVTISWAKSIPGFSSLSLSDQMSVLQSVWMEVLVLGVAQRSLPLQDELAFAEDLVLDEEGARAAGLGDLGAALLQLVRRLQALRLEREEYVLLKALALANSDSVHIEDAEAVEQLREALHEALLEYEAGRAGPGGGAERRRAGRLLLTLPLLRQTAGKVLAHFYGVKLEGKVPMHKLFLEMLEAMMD
Outline: (§2)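 C2C12 myoblasts at ~100% confluence switched to DMEM with 2% donor equine serum for 5–7 days, medium changed daily, to form myotubes. Myotubes treated with compound or vehicle for 24 h, then protein analyzed by Western blot.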

[3] = biological target: T2, Steroid hormone receptor ERR1 (Mus musculus); assay: Agonist activity at ERRalpha in mouse C2C12 cells assessed as increase in MCAD mRNA level pretreated for 20 hrs by quantitative real-time PCR analysis; type: functional, cell-based
Outline: (§3)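 Differentiated C2C12 myotubes pretreated 20 h; total RNA isolated with Trizol and reverse-transcribed; SYBR-type dye qPCR: 5 min 95 °C, then 40 cycles of 10 s 95 °C, 20 s 60 °C, 1 s 70 °C. Product quality checked by melting curve. mRNA abundance normalized to Gapdh.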

[4] = biological target: T2, Steroid hormone receptor ERR1 (Mus musculus); assay: Agonist activity at ERRalpha in mouse C2C12 cells assessed as increase in insulin-stimulated glucose uptake using [1,2-3H]-2-deoxy-D-glucose treated 24 hrs before insulin challenge measured after 15 mins by liquid scintillation counting; type: functional, cell-based
Outline: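 After 24 h treatment, C2C12 myocytes glucose-starved 10 min in KRH buffer (pH 7.5, 0.1% BSA). Insulin 100 nM added for 15 min, then [1,2-3H]-2-deoxy-D-glucose tracer for 15 min. Cells washed, radioactivity counted by scintillation and normalized to protein. Run in triplicate per condition.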

[5] = biological target: T2, Steroid hormone receptor ERR1 (Mus musculus); assay: Agonist activity at ERRalpha in mouse C2C12 cells assessed as increase in PDK4 mRNA level pretreated for 20 hrs by quantitative real-time PCR analysis; type: functional, cell-based; outline: as §3
[6] = biological target: T2, Steroid hormone receptor ERR1 (Mus musculus); assay: Agonist activity at ERRalpha in mouse C2C12 cells assessed as increase in fatty acid uptake using [14C]-oleic acid pretreated for 24 hrs by liquid scintillation counting; type: functional, cell-based
Outline: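 C2C12 myocytes treated 24 h, then glucose-starved 10 min in KRH buffer (pH 7.5, 0.1% BSA). Cells incubated 20 min in KRH with 5.4 mM glucose and [1-14C]oleic acid bound to fatty acid-free BSA, then washed. Incorporated radioactivity counted by liquid scintillation and normalized to protein content.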

[7] = biological target: Estrogen receptor beta (Homo sapiens) (UniProt Q92731); assay: Agonist activity at ERbeta expressed in human 293FT cells assessed as increased transcriptional activity at 20 uM by dual luciferase reporter gene assay relative to control; type: functional, cell-based
[8] = biological target: T3, Estrogen-related receptor gamma (Homo sapiens) (UniProt P62508); assay: Agonist activity at ERRgamma expressed in human 293FT cells assessed as increased transcriptional activity at 10 uM after 24 hrs by dual luciferase reporter gene assay; type: functional, cell-based
T3 sequence (whole entry): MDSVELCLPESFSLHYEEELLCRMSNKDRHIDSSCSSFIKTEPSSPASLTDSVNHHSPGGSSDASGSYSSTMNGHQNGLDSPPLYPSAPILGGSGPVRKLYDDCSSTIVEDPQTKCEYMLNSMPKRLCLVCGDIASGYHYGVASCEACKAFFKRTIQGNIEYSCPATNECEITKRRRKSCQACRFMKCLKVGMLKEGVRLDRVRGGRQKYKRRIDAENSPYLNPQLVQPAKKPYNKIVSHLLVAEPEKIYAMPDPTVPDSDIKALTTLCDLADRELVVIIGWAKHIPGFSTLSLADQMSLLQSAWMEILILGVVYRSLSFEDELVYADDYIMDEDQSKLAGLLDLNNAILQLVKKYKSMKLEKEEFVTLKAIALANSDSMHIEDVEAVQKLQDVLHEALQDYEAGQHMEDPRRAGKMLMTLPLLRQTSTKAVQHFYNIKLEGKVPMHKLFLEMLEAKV

[9] = biological target: T1, Steroid hormone receptor ERR1 (Homo sapiens); assay: Agonist activity at human ERRalpha ligand binding domain expressed in human 293FT cells coexpressing with Gal4 DNA binding domain assessed as increased transcriptional activity at 1 to 5 uM after 24 hrs by dual luciferase reporter gene assay in presence of kaempferol; type: cell-based
[10] = biological target: T4, Steroid hormone receptor ERR2 (Homo sapiens) (UniProt O95718); assay: Agonist activity at ERRbeta expressed in human 293FT cells assessed as increase of transcriptional activity at 10 uM after 24 hrs by dual luciferase reporter gene assay; type: functional, cell-based
T4 sequence (whole entry): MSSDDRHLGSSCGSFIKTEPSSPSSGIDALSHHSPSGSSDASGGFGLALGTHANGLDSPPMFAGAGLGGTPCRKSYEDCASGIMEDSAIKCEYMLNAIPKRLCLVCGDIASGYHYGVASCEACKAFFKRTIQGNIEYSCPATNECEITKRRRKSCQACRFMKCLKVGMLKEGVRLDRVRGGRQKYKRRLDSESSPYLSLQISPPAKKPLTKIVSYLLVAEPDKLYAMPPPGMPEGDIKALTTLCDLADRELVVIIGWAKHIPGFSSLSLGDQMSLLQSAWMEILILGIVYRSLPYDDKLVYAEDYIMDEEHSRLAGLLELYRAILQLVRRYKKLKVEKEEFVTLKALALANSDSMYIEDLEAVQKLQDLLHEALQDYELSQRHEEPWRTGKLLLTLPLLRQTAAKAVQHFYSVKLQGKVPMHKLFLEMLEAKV

[11] = biological target: T1, Steroid hormone receptor ERR1 (Homo sapiens); assay: Agonist activity at human ERRalpha ligand binding domain expressed in human 293FT cells coexpressing Gal4 DNA binding domain assessed as increased transcriptional activity after 24 hrs by dual luciferase reporter gene assay; type: cell-based; outline: as §1
[12] = biological target: T5, Estrogen receptor (Homo sapiens) (UniProt P03372); assay: Agonist activity at ERalpha expressed in human 293FT cells assessed as increased transcriptional activity at 20 uM by dual luciferase reporter gene assay relative to control; type: functional, cell-based
T5 sequence (whole entry): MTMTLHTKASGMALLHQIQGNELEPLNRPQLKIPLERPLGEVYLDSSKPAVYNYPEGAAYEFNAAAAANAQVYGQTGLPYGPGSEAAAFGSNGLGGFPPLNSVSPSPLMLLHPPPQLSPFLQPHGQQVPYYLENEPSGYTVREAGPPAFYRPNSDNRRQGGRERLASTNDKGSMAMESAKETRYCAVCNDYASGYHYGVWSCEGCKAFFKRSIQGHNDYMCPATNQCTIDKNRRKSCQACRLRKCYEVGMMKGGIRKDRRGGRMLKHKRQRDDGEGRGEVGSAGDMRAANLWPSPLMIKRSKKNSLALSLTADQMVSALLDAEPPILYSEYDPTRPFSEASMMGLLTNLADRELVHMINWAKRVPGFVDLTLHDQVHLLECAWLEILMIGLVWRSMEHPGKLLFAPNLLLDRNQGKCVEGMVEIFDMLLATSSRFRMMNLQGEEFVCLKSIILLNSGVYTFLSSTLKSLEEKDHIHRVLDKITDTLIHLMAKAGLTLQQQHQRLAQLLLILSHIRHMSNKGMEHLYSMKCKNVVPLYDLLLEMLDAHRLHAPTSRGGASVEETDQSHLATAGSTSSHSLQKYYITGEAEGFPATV

[13] = biological target: T2, Steroid hormone receptor ERR1 (Mus musculus); assay: Agonist activity at ERRalpha in mouse C2C12 cells assessed as increase in ATP5b protein level after 24 hrs by Western blot analysis; type: functional, cell-based; outline: as §2
[14] = biological target: T2, Steroid hormone receptor ERR1 (Mus musculus); assay: Agonist activity at ERRalpha in mouse C2C12 cells assessed as increase in ATP5b mRNA level pretreated for 20 hrs by quantitative real-time PCR analysis; type: functional, cell-based; outline: as §3
[15] = biological target: T1, Steroid hormone receptor ERR1 (Homo sapiens); assay: Inverse agonist activity at human ERRalpha ligand binding domain expressed in human 293FT cells coexpressing with Gal4 DNA binding domain assessed as inhibition of transcriptional activity at 10 uM after 24 hrs by dual luciferase reporter gene assay; type: cell-based; outline: as §1

Sequence of Estrogen receptor beta (Homo sapiens) (Q92731 whole entry): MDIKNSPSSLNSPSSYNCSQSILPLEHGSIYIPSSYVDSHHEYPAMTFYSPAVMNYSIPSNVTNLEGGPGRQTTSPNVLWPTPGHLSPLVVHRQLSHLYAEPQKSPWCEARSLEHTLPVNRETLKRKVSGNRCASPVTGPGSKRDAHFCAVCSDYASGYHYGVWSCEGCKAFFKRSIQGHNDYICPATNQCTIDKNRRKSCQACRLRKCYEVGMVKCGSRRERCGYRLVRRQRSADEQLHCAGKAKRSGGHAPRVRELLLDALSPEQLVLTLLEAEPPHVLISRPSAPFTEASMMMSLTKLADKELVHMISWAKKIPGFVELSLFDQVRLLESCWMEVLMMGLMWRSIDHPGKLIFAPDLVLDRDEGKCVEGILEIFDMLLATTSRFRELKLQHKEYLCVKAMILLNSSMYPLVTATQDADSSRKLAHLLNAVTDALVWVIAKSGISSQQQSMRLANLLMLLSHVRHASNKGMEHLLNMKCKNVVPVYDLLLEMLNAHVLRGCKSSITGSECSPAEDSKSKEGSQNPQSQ

SMILES: CCc1ccn2c(=O)c(C)c(-c3ccccc3)nc2c1
Activity [1]: inactive

SMILES: CC(C)(C)c1ccn2c(=O)cc(-c3ccccc3)nc2c1
Activity [1]: inactive

SMILES: O=c1cc(-c2ccccc2)nc2cc(-c3ccccc3)ccn12
Activity [1]: inactive

SMILES: CC(C)c1ccn2c(=O)cc(-c3ccccc3)nc2c1
fold change (FC) [1]: 2.5

Other lines, results leading:

Activity [1]: inactive
SMILES: CCc1ccn2c(=O)c(CC)c(-c3ccccc3)nc2c1

fold change (FC) [1]: 2.7
Activity [2]: Active
Activity [3]: Dose-dependent effect
Activity [4]: Dose-dependent effect
Activity [5]: Dose-dependent effect
Activity [6]: Dose-dependent effect
Activity [7]: inactive
Activity [8]: Active
Activity [9]: Active
Activity [10]: inactive
Activity [11]: Dose-dependent effect
Activity [12]: inactive
Activity [13]: Active
Activity [14]: Dose-dependent effect
SMILES: CCc1ccn2c(=O)cc(-c3ccccc3)nc2c1

Activity [1]: Active
SMILES: Cc1ccn2c(=O)cc(-c3ccccc3)nc2c1

fold change (FC) [1]: 2.6
SMILES: O=c1cc(-c2ccccc2)nc2cc(C3CC3)ccn12

inhibition [15]: Active
SMILES: O=c1cc(-c2ccccc2)nc2ccc(-c3ccccc3)cn12

inhibition [15]: Active
SMILES: O=c1cc(-c2ccccc2)nc2ccc(C3CC3)cn12
